B1: Osa-1-4 twister ribozyme (parent)
chain: CCGCCUAACACUGCCAAUGCCGGUCCCAAGCCCGGAUAAAAGUGGAGGGGGCGG

In the data set the parent is B1. In words: self-cleavage, relative activity (ratio to wild type); higher = more cleavage; co-transcriptional. A digest of the protocol: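 Relative activity is the fraction cleaved divided by that of the wild-type ribozyme. The library came from a DNA template for a 54-nucleotide Oryza sativa twister ribozyme, doped at the 48 positions downstream of the cleavage site with 97 % wild-type base and 1 % of each other base. After 2 h of in vitro transcription at 37 °C with co-transcriptional self-cleavage, the RNA was reverse-transcribed with a template-switching oligonucleotide, amplified by PCR and deep-sequenced, and reads with or without upstream sequence gave the cleavage status.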
Take C20G G34C: the self-cleavage stood at 0.08. In the case of C20G G34U it was 0.06; in that of C20G G34A, 0.08; in that of C20A G47U, 0.32. C20A G47C: the self-cleavage was 0.13.

Regarding C20A G47A, the self-cleavage came out at 0.36.

For C20U C25G, the self-cleavage came out at 0.15. In the case of C20U C25U it was 0.9; in that of C20U C25A, 0.17; in that of G19C U18G, 0.91.

Regarding G19C U18A, the self-cleavage is 0.66. In the case of G19C U18C, the self-cleavage was found to be 0.39.

Regarding G19U G49U, the self-cleavage worked out at 0.03. As for G19U G49A, the self-cleavage was determined as 0.04. As for G19U G49C, the self-cleavage came out at 0.04. With C20U C27A, the self-cleavage was found to be 0.23. In the case of C20U C27G it was 0.08.

For C20A G34U, the self-cleavage was found to be 0.64.

C20A G34C: the self-cleavage was 0.26. For the variant C20A G34A, the self-cleavage came to 0.84. In the case of C20A C31U it was 0.81.

Turning to C20A C31G, the self-cleavage came to 0.14. Next, C20A C31A: 0.04; C20A G50A: 0.8; C20A G50C: 0.78.

Consider C20A G50U, for which the self-cleavage turned out to be 0.82. Consider G19C G53A, for which the self-cleavage came to 0.06. Consider G19C G53C, for which the self-cleavage was determined as 0.04.

Regarding G19C G53U, the self-cleavage amounted to 0.05. In the case of C20G U12A it was 0.09. Take C20G U12G: the self-cleavage came out at 0.04. Next, C20G U12C: 0.07; G19U G22A: 0.32; G19U G22U: 0.12. Next, G19U G22C: 0.05; C20A G45C: 0.05; C20A G45A: 0.45. In the case of C20A G45U it was 0.13; in that of C20G, 0.2; in that of C20A, 0.86. As to C20U, the self-cleavage turned out to be 0.97. With C20U C26G, the self-cleavage turned out to be 0.24. For C20U C26A, the self-cleavage was 0.08. Next, C20U C26U: 0.92. In the case of C20G G51A it was 0.09; in that of C20G G51C, 0.03. In the case of C20G G51U, the self-cleavage was found to be 0.06. G19C G34C: the self-cleavage is 0.05. In the case of G19C G34A it was 0.1; in that of G19C G34U, 0.07. C20A U18A: the self-cleavage stood at 0.6. Next, C20A U18C: 0.83; C20A U18G: 0.67. Next, C20G C26U: 0.2. Next, C20G C26G: 0.1; C20G C26A: 0.03; G19C G45A: 0.03.

Regarding G19C G45C, the self-cleavage amounted to 0.03. In the case of G19C G45U it was 0.03; in that of C20G C21U, 0.29; in that of C20G C21G, 0.24. On to C20G C21A, for which the self-cleavage amounted to 0.46. Next, C20A G22C: 0.07; C20A G22A: 0.39. On to C20A G22U, for which the self-cleavage amounted to 0.53. Take C20A G48U: the self-cleavage is 0.09.

As for C20A G48A, the self-cleavage was 0.09. On to C20A G48C, for which the self-cleavage amounted to 0.07. Next, G19A U43G: 0.12. Next, G19A U43A: 0.23; G19A U43C: 0.12; G19C G42A: 0.05. For G19C G42C, the self-cleavage is 0.04. In the case of G19C G42U it was 0.02. In the case of G19U G44C it was 0.34; in that of G19U G44A, 0.1. As to G19U G44U, the self-cleavage was 0.19. In the case of G19U G54U it was 0.54; in that of G19U G54C, 0.1; in that of G19U G54A, 0.16. As to C20A C27U, the self-cleavage stood at 0.31. For the variant C20A C27G, the self-cleavage was 0.09. Turning to C20A C27A, the self-cleavage amounted to 0.34.

G19U U43G: the self-cleavage turned out to be 0.09. Next, G19U U43C: 0.07; G19U U43A: 0.11; G19U U12C: 0.05. For the variant G19U U12A, the self-cleavage worked out at 0.07. In the case of G19U U12G, the self-cleavage amounted to 0.09. In the case of G19C G48C it was 0.02. Next, G19C G48A: 0.02. In the case of G19C G48U it was 0.03; in that of C20G G49U, 0.04; in that of C20G G49C, 0.03.

In the case of C20G G49A, the self-cleavage was determined as 0.05. In the case of G19C G54C it was 0.06; in that of G19C G54A, 0.11; in that of G19C G54U, 0.4. Take C20G G13A: the self-cleavage was found to be 0.03.

In the case of C20G G13C, the self-cleavage stood at 0.02. In the case of C20G G13U, the self-cleavage was determined as 0.01.

Regarding C20A C26U, the self-cleavage turned out to be 0.87. Next, C20A C26A: 0.08; C20A C26G: 0.08.

As for G19C G44U, the self-cleavage amounted to 0.07.

Regarding G19C G44A, the self-cleavage was 0.07. In the case of G19C G44C it was 0.14; in that of C20A G23C, 0.03; in that of C20A G23A, 0.18. Regarding C20A G23U, the self-cleavage is 0.1. In the case of G19C G51C it was 0.03.

For G19C G51A, the self-cleavage is 0.08. In the case of G19C G51U it was 0.04; in that of G19C G35C, 0.29. As for G19C G35A, the self-cleavage was found to be 0.45. Next, G19C G35U: 0.42; C20G G22C: 0.05. In the case of C20G G22A it was 0.08; in that of C20G G22U, 0.09; in that of C20A G54A, 0.75.

Turning to C20A G54U, the self-cleavage came out at 0.76. In the case of C20A G54C it was 0.78. Next, G19U G50U: 0.21. In the case of G19U G50A, the self-cleavage is 0.59. Next, G19U G50C: 0.1; G19A U37A: 0.88; G19A U37C: 1.03.

Consider G19A U37G, for which the self-cleavage was 1. In the case of G19U G48C, the self-cleavage stood at 0.03. Next, G19U G48U: 0.04; G19U G48A: 0.04; C20G G23U: 0.04.

For the variant C20G G23C, the self-cleavage was found to be 0.04. Turning to C20G G23A, the self-cleavage amounted to 0.06.

As to C20G C52U, the self-cleavage is 0.17. C20G C52G: the self-cleavage was 0.11.

Take C20G C52A: the self-cleavage came to 0.08. In the case of G19C G22A it was 0.06; in that of G19C G22U, 0.03; in that of G19C G22C, 0.03. C20A G51U: the self-cleavage amounted to 0.66. In the case of C20A G51C it was 0.28; in that of C20A G51A, 0.78. For C20A G35C, the self-cleavage came to 0.9. Turning to C20A G35U, the self-cleavage amounted to 0.94. Next, C20A G35A: 0.88; G19C G23A: 0.04; G19C G23C: 0.02. Take G19C G23U: the self-cleavage came to 0.04. As to G19U G45A, the self-cleavage is 0.03.

For the variant G19U G45C, the self-cleavage was found to be 0.04. Next, G19U G45U: 0.04. Next, G19A U24C: 0.08. Next, G19A U24G: 0.09; G19A U24A: 0.08. Take C20G C32U: the self-cleavage amounted to 0.03. Consider C20G C32G, for which the self-cleavage stood at 0.06. Next, C20G C32A: 0.03. Next, G19C U37G: 0.24; G19C U37A: 0.46. In the case of G19C U37C it was 0.64. For C20G G50C, the self-cleavage turned out to be 0.06. C20G G50A: the self-cleavage came out at 0.23. In the case of C20G G50U it was 0.09; in that of C20G G19U, 0.37; in that of C20G G19A, 0.41. In the case of C20G G19C it was 0.17.

(Values after the RNAGym collection of RNA variant scans (doi:10.1002/anie.201605470).)
